# Experimental data published in ChEMBL document CHEMBL3102803, “Design, synthesis, and biological evaluation of novel piperidine-4-carboxamide derivatives as potent CCR5 inhibitors” (Eur J Med Chem, 2014).
# Key:
# [1] = biological target: T1, C-C chemokine receptor type 5 (Homo sapiens, UniProt P51681); test: Inhibition of CCR5 (unknown origin) expressed in CHO cells assessed as inhibition of RANTES-induced intracellular Ca2+ mobilization after 10 mins by Fluo-4 AM staining-based fluorescence assay; type: functional, cell-based
# T1 sequence (P51681 whole entry): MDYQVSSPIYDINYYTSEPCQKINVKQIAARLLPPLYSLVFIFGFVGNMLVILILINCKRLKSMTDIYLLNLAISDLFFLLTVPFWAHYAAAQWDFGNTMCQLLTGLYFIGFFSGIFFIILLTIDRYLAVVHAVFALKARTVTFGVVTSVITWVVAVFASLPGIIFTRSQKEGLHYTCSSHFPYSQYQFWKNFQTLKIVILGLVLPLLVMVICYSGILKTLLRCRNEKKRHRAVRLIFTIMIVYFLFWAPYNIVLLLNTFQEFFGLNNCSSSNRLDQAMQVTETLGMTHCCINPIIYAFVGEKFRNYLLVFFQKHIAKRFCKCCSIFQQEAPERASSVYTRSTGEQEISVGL
# [2] = tested on: HEK293; test: Cytotoxicity against HEK293 cells at 50 uM after 7 hrs by CCK-8 assay; type: cell-based; details: human, hek293, 7 h
# Outline: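 HEK293 cells at 5000 cells/well preincubated 24 h at 37 °C in 5% CO2, then exposed to compound for 7 h. CCK-8 reagent added, plates incubated a further 2 h at 37 °C, and absorbance read at […].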
# [3] = biological target: hERG (KCNH2) (Homo sapiens, UniProt Q12809); test: Inhibition of human ERG at 3 uM by patch clamp assay
# hERG (KCNH2), sequence (Q12809 whole entry): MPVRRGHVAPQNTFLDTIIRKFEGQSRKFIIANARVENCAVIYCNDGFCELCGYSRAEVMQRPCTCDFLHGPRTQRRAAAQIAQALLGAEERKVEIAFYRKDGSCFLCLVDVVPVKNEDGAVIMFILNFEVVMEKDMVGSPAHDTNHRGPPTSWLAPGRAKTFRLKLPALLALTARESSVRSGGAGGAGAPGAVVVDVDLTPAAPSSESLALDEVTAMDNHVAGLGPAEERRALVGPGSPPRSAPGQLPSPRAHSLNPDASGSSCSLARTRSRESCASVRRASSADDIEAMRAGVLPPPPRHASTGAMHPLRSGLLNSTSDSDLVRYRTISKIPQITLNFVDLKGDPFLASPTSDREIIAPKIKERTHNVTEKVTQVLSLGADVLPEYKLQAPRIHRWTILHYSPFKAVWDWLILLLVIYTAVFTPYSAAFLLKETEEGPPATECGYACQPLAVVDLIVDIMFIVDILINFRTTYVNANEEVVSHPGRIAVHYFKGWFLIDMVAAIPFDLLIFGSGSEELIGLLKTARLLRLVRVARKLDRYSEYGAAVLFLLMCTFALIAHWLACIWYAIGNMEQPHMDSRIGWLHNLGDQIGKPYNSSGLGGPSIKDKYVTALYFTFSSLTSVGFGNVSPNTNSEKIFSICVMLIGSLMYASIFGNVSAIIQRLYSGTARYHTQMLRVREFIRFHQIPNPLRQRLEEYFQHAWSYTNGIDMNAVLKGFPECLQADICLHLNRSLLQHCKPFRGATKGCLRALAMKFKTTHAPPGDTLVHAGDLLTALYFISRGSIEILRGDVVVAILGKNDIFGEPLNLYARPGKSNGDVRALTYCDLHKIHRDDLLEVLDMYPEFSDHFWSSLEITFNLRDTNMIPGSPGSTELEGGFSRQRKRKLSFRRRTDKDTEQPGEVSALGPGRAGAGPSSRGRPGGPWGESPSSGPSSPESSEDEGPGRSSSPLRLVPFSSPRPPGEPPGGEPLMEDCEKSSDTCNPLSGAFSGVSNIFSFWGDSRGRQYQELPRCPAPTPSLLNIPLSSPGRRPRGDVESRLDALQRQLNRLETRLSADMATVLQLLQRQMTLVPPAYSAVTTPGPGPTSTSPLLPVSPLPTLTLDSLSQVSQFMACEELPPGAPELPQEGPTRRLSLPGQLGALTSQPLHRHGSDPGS
# [4] = Oral bioavailability in Sprague-Dawley rat at 25 mg/kg; type: ADME, organism-based; details: in vivo
# [5] = Half life in Sprague-Dawley rat at 25 mg/kg, po; type: ADME, organism-based; parameters: dose 25 mg/kg, route oral; details: in vivo
# [6] = Half life in Sprague-Dawley rat at 4 mg/kg, iv; type: ADME, organism-based; parameters: dose 4 mg/kg, route intravenous; details: in vivo
# [7] = AUC (0 to 24 hrs) in Sprague-Dawley rat at 25 mg/kg, po; type: ADME, organism-based; parameters: time < 24 hr, dose 25 mg/kg, route oral; details: plasma
# [8] = AUC (0 to 24 hrs) in Sprague-Dawley rat at 4 mg/kg, iv; type: ADME, organism-based; parameters: time < 24 hr, dose 4 mg/kg, route intravenous; details: plasma
# [9] = Plasma clearance in Sprague-Dawley rat at 25 mg/kg, po; type: ADME, organism-based; parameters: dose 25 mg/kg, route oral
# [10] = Plasma clearance in Sprague-Dawley rat at 4 mg/kg, iv; type: ADME, organism-based; parameters: dose 4 mg/kg, route intravenous
# [11] = tested on: Rattus norvegicus; test: Volume of distribution at steady state in Sprague-Dawley rat at 25 mg/kg, po; type: ADME, organism-based; parameters: dose 25 mg/kg, route oral; details: in vivo
# [12] = Volume of distribution at steady state in Sprague-Dawley rat at 4 mg/kg, iv; type: ADME, organism-based; parameters: dose 4 mg/kg, route intravenous; details: in vivo, read-out: Vdss
# [13] = tested on: Human immunodeficiency virus 1; test: Antiviral activity against HIV-1 infected in human SupT1 cells assessed as inhibition of viral infectivity after 48 hrs by luciferase reporter gene assay; type: functional, organism-based; details: Human immunodeficiency virus 1, SUP-T1, 48 h
# Outline: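 Pseudovirions made by co-transfecting 293T cells with pNL-Luc-E- and pENV-R5. Supernatant collected at 48 h, filtered, and capsid protein quantified by p24 antigen-capture ELISA. SupT1 cells (1 × 10^5) infected with supernatant in the presence of compound, lysed 48 h post-infection, and firefly luciferase activity measured.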
# [14] = biological target: T1, C-C chemokine receptor type 5; test: Antagonist activity at CCR5 (unknown origin) expressed in CHO cell membranes assessed as inhibition of RANTES-stimulated [35S]-GTPgammaS binding after 1 hr by liquid scintillation counting analysis; type: functional
SMILES,IC50 [1],Activity [2],further results
CCN(Cc1ccc(C)cc1)C(=O)C1CCN(CCCN(C(=O)C2CCN(C(C)=O)CC2)c2cccc(Cl)c2)CC1,202 nM,Non-toxic,
CCN(Cc1ccc(F)cc1)C(=O)C1CCN(CCCN(C(=O)C2CCN(C(C)=O)CC2)c2cccc(Cl)c2)CC1,320 nM,Non-toxic,
CCN(Cc1ccc(Cl)cc1)C(=O)C1CCN(CCCN(C(=O)C2CCN(C(C)=O)CC2)c2cccc(Cl)c2)CC1,93.5 nM,Non-toxic,
CCN(Cc1ccc(C#N)cc1)C(=O)C1CCN(CCCN(C(=O)C2CCN(C(C)=O)CC2)c2cccc(Cl)c2)CC1,473 nM,Non-toxic,
CC(=O)N1CCC(C(=O)N(CCCN2CCC(C(=O)N(C)Cc3ccccc3)CC2)c2cccc(Cl)c2)CC1,64.1 nM,Non-toxic,
CC(=O)N1CCC(C(=O)N(CCCN2CCC(C(=O)NCc3ccccc3)CC2)c2cccc(Cl)c2)CC1,25.7 nM,Non-toxic,inhibition at 3 µM [3]: 15.2%; bioavailability [4]: 15%; half-life [5]: 42.6 min; half-life [6]: 44.4 min; AUC(0-t) at 24 h [7]: 3130 ng·h/mL; AUC(0-t) at 24 h [8]: 3250 ng·h/mL; CL/F [9]: 148 mL/min/kg; clearance [10]: 20.8 mL/min/kg; Vdss [11]: 8.99 L/kg; Vd [12]: 1.23 L/kg; IC50 [13]: 73 nM
CC(=O)N1CCC(C(=O)N(CCCN2CCC(C(=O)NCc3ccc(F)cc3)CC2)c2cccc(Cl)c2)CC1,35.5 nM,Non-toxic,
CC(=O)N1CCC(C(=O)N(CCCN2CCC(C(=O)NCc3ccc(Cl)cc3)CC2)c2cccc(Cl)c2)CC1,25.5 nM,Non-toxic,IC50 [13]: 94.1 nM
CC(=O)N1CCC(C(=O)N(CCCN2CCC(C(=O)NCc3ccc(C#N)cc3)CC2)c2cccc(Cl)c2)CC1,75.3 nM,Non-toxic,
CC(=O)N1CCC(C(=O)N(CCCN2CCC(C(=O)Nc3ccccc3)CC2)c2cccc(Cl)c2)CC1,> 1000 nM,Non-toxic,
CCN(C(=O)C1CCN(CCCN(C(=O)C2CCN(C(C)=O)CC2)c2cccc(Cl)c2)CC1)c1ccccc1,> 1000 nM,Non-toxic,
CC(=O)N1CCC(C(=O)N(CCCN2CCC(C(=O)NCCc3ccccc3)CC2)c2cccc(Cl)c2)CC1,76 nM,Non-toxic,
CC(=O)N1CCC(C(=O)N(CCCN2CCC(C(=O)NCCc3ccc(F)cc3)CC2)c2cccc(Cl)c2)CC1,197 nM,Non-toxic,
CC(=O)N1CCC(C(=O)N(CCCN2CCC(C(=O)NCCc3ccc(Cl)cc3)CC2)c2cccc(Cl)c2)CC1,86.7 nM,Non-toxic,
CCN(CCc1ccccc1)C(=O)C1CCN(CCCN(C(=O)C2CCN(C(C)=O)CC2)c2cccc(Cl)c2)CC1,26.4 nM,Non-toxic,
CCN(CCc1ccc(F)cc1)C(=O)C1CCN(CCCN(C(=O)C2CCN(C(C)=O)CC2)c2cccc(Cl)c2)CC1,152 nM,Non-toxic,
CCN(CCc1ccc(Cl)cc1)C(=O)C1CCN(CCCN(C(=O)C2CCN(C(C)=O)CC2)c2cccc(Cl)c2)CC1,126 nM,Non-toxic,
CCN(C(=O)Cc1ccccc1)C1CCN(CCCN(C(=O)C2CCN(C(C)=O)CC2)c2cccc(Cl)c2)CC1,252 nM,,IC50 [14]: 7 nM
CCN(Cc1ccccc1)C(=O)C1CCN(CCCN(C(=O)C2CCN(C(C)=O)CC2)c2cccc(Cl)c2)CC1,525 nM,Non-toxic,
Cc1nnc(C(C)C)n1[C@H]1C[C@H]2CC[C@@H](C1)N2CC[C@H](NC(=O)C1CCC(F)(F)CC1)c1ccccc1 [MARAVIROC],,,IC50 [13]: 1.1 nM
